Test results as given in ChEMBL document CHEMBL1134624, “Potent and selective ET-A antagonists. 1. Syntheses and structure-activity relationships of N-(6-(2-(aryloxy)ethoxy)-4-pyrimidinyl)sulfonamide derivatives” (J Med Chem, 2001).

These compounds were tested against T1, Endothelin-1 receptor (Sus scrofa, UniProt Q29010) (assay: In vitro inhibition of [125I]ET1 binding to Endothelin A receptor in porcine aortic membrane from endothelial cells). Conditions: in the assay text read “with endothelium removed” for “from endothelial cells”.
T1 sequence (Q29010 whole entry): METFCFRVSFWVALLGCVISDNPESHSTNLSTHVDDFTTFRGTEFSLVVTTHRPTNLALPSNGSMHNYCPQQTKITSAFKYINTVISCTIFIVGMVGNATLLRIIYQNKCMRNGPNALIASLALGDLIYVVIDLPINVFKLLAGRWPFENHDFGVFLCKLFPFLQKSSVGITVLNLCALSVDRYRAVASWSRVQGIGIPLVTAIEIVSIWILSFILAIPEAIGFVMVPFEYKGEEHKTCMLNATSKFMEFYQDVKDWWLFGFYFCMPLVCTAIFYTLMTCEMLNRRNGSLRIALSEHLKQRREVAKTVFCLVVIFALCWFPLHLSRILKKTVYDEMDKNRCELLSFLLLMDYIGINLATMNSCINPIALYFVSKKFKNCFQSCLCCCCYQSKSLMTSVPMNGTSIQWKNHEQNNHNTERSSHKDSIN
Assay type: cell membranes
Summary of the method: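 Endothelium-free porcine aorta homogenized in 10 mM MOPS (pH 7.4) with 20% sucrose. Membranes spun 1000g 15 min, then supernatant 90000g 45 min, and resuspended in 5 mM HEPES-Tris. Incubated with 20 pM final 125I-ET-1 and graded compound concentrations in 50 mM Tris-HCl pH 7.4, 0.1% BSA, protease inhibitors, EDTA, 2 h at 25 °C. Filtered, washed, gamma-counted.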
Compound `CSc1cnc(OCCOc2ncnc(NS(=O)(=O)c3ccc(C(C)(C)C)cc3)c2-c2ccc3c(c2)OCO3)nc1` has an IC50 of 0.0011 nM.
`COc1cccc(Oc2c(NCCOc3ncccn3)ncnc2NS(=O)(=O)c2ccc(C(C)(C)C)cc2)c1` was tested, and the IC50 was 6.2 nM.
Work on `COc1cccc(Oc2c(NS(=O)(=O)c3ccc(C(C)(C)C)cc3)ncnc2OCCOc2ncc(Br)cn2)c1` yielded an IC50 of 0.051 nM.
`Cc1ccc(-c2c(NS(=O)(=O)c3ccc(C(C)(C)C)cc3)ncnc2OCCOc2ncc(Cl)cn2)cc1` was tested, and the IC50 was under 0.001 nM.
Work on `CSc1cnc(OCCOc2ncnc(NS(=O)(=O)c3ccc(C(C)(C)C)cc3)c2-c2ccc(C(F)(F)F)cc2)nc1` yielded an IC50 of 0.0017 nM.
`Cc1ccc(-c2c(NS(=O)(=O)c3ccc(I)cc3)ncnc2OCCOc2ncc(Br)cn2)cc1` showed an IC50 of 1 nM.
In the case of `Cc1ccc(-c2c(NS(=O)(=O)c3cccs3)ncnc2OCCOc2ncc(Br)cn2)cc1`, the IC50 is reported as 3.1 nM.
`COc1cccc(Oc2c(NS(=O)(=O)c3ccc(C(C)(C)C)cc3)ncnc2OCCOCc2ccccc2)c1` showed an IC50 of 170 nM.
`Cc1ccc(-c2c(NS(=O)(=O)c3ccc(C(C)(C)C)cc3)ncnc2OCCOc2ncc(-c3ccccn3)cn2)cc1` showed an IC50 of 0.036 nM.
`Cc1ccc(-c2c(NS(=O)(=O)c3ccc(C(C)(C)C)cc3)ncnc2OCCOc2ncc(-c3cccs3)cn2)cc1` gave an IC50 of under 0.001 nM.
`COc1cccc(Oc2c(NS(=O)(=O)c3ccc(C(C)(C)C)cc3)ncnc2OCCOc2nccc(OC)n2)c1` gave an IC50 of over 100 nM.
With `COc1cnc(OCCOc2ncnc(NS(=O)(=O)c3ccc(C(C)(C)C)cc3)c2-c2ccc(C)cc2)nc1` the IC50 was 0.0017 nM.
Work on `COc1ccccc1Oc1c(NS(=O)(=O)c2ccc(C(C)(C)C)cc2)ncnc1OCCOc1ncc(SC)cn1` yielded an IC50 of 0.37 nM.
`COc1cccc(-c2c(NS(=O)(=O)c3ccc(C(C)(C)C)cc3)ncnc2OCCOc2ncc(SC)cn2)c1` showed an IC50 of 0.028 nM.
Work on `CSc1cnc(OCCOc2ncnc(NS(=O)(=O)c3ccc(C(C)(C)C)cc3)c2-c2ccc(C(C)C)cc2)nc1` yielded an IC50 of 1.2 nM.
Compound `Cc1ccc(-c2c(NS(=O)(=O)c3ccc(C(C)(C)C)cc3)ncnc2OCCOc2ncc(Br)cn2)cc1` has an IC50 of under 0.001 nM.
`Cc1ccc(-c2c(NS(=O)(=O)c3ccc(C(C)(C)C)cc3)ncnc2OCCO)cc1` showed an IC50 of over 100 nM.
`Cc1ccc(-c2c(NS(=O)(=O)c3ccc(C(C)(C)C)cc3)ncnc2OCCOc2ncc(-c3ccsc3)cn2)cc1` gave an IC50 of under 0.001 nM.
Work on `CCC(C)(C)c1ccc(S(=O)(=O)Nc2ncnc(OCCOc3ncc(Br)cn3)c2-c2ccc(C)cc2)cc1` yielded an IC50 of under 0.001 nM.
With `COc1cccc(Oc2c(NS(=O)(=O)c3ccc(C(C)(C)C)cc3)ncnc2OCCCOc2ncc(C)cn2)c1` the IC50 was 93.5 nM.
`COc1cccc(Oc2c(NS(=O)(=O)c3ccc(C(C)(C)C)cc3)ncnc2OCCOc2cnccn2)c1` showed an IC50 of 24.5 nM.
Work on `COc1cnc(OCCOc2ncnc(NS(=O)(=O)c3ccc(C(C)(C)C)cc3)c2Oc2cccc(OC)c2)nc1` yielded an IC50 of 0.015 nM.
For `COc1cccc(Oc2c(NS(=O)(=O)c3ccc(C(C)(C)C)cc3)ncnc2OCCOc2ncc(Cl)cn2)c1`, the IC50 was 0.059 nM.
`COc1cccc(Oc2c(NS(=O)(=O)c3ccc(C(C)(C)C)cc3)ncnc2OCCOc2ccc3ccccc3n2)c1` showed an IC50 of 15.2 nM.
`COc1cccc(Oc2c(NS(=O)(=O)c3ccc(C(C)(C)C)cc3)ncnc2OCCNc2ncccn2)c1` gave an IC50 of over 100 nM.
Compound `Cc1ccc(-c2c(NS(=O)(=O)c3ccc(Br)cc3)ncnc2OCCOc2ncc(Br)cn2)cc1` has an IC50 of 2.8 nM.
Compound `CSc1cnc(OCCOc2ncnc(NS(=O)(=O)c3ccc(C(C)(C)C)cc3)c2-c2ccc3ccccc3c2)nc1` has an IC50 of 0.29 nM.
In the case of `COc1cccc(Oc2c(NS(=O)(=O)c3ccc(C(C)(C)C)cc3)ncnc2OCCOc2cccnn2)c1`, the IC50 is reported as 51.4 nM.
In the case of `CSc1cnc(OCCOc2ncnc(NS(=O)(=O)c3ccc(C(C)(C)C)cc3)c2-c2ccco2)nc1`, the IC50 is reported as 2.9 nM.
For `COc1cccc(Oc2c(NS(=O)(=O)c3ccc(C(C)(C)C)cc3)ncnc2OCCCc2ncccn2)c1`, the IC50 was over 100 nM.
Work on `Cc1ccc(-c2c(NS(=O)(=O)c3ccc(C(C)(C)C)cc3)ncnc2OCCOc2ncccn2)cc1` yielded an IC50 of 0.11 nM.
In the case of `COc1cccc(Oc2c(NS(=O)(=O)c3ccc(C(C)(C)C)cc3)ncnc2OCCOc2cnc3ccccc3n2)c1`, the IC50 is reported as 45.4 nM.
For `Cc1ccc(-c2c(NS(=O)(=O)c3ccc(C(F)(F)F)cc3)ncnc2OCCOc2ncc(Br)cn2)cc1`, the IC50 was 1.4 nM.
In the case of `COc1cccc(Oc2c(NS(=O)(=O)c3ccc(C(C)(C)C)cc3)ncnc2OCCOc2ccccc2)c1`, the IC50 is reported as 65 nM.
Compound `CSc1cnc(OCCOc2ncnc(NS(=O)(=O)c3ccc(C(C)(C)C)cc3)c2-c2ccc(Cl)cc2)nc1` has an IC50 of under 0.001 nM.
`COc1ccc(S(=O)(=O)Nc2ncnc(OCCOc3ncc(Br)cn3)c2-c2ccc(C)cc2)cc1` gave an IC50 of 0.76 nM.
Work on `COc1cccc(Oc2c(NS(=O)(=O)c3ccc(C(C)(C)C)cc3)ncnc2OCCOc2nccc(C)n2)c1` yielded an IC50 of 39.4 nM.
Compound `CCc1ccc(-c2c(NS(=O)(=O)c3ccc(C(C)(C)C)cc3)ncnc2OCCOc2ncc(SC)cn2)cc1` has an IC50 of 0.013 nM.
In the case of `CSc1cnc(OCCOc2ncnc(NS(=O)(=O)c3ccc(C(C)(C)C)cc3)c2-c2cccs2)nc1`, the IC50 is reported as 0.89 nM.
`COc1ccc(-c2c(NS(=O)(=O)c3ccc(C(C)(C)C)cc3)ncnc2OCCOc2ncc(SC)cn2)cc1` gave an IC50 of under 0.001 nM.
Compound `COc1ccccc1Sc1c(NS(=O)(=O)c2ccc(C(C)(C)C)cc2)ncnc1OCCOc1ncc(Br)cn1` has an IC50 of 0.018 nM.
Work on `COc1cccc(Oc2c(NS(=O)(=O)c3ccc(C(C)(C)C)cc3)ncnc2OCCOc2ccncn2)c1` yielded an IC50 of 1.2 nM.
Compound `Cc1ccc(-c2c(NS(=O)(=O)c3ccc(C(C)C)cc3)ncnc2OCCOc2ncc(Br)cn2)cc1` has an IC50 of 0.16 nM.
In the case of `COc1cccc(Oc2c(NS(=O)(=O)c3ccc(C(C)(C)C)cc3)ncnc2OCCOc2nccs2)c1`, the IC50 is reported as 12 nM.
In the case of `Cc1ccc(-c2c(NS(=O)(=O)c3cccc4ccccc34)ncnc2OCCOc2ncc(Br)cn2)cc1`, the IC50 is reported as 22 nM.
In the case of `Cc1ccc(-c2c(NS(=O)(=O)c3ccc(C(C)(C)C)cc3)ncnc2OCCOc2ncc(-c3ccco3)cn2)cc1`, the IC50 is reported as under 0.001 nM.
For `COc1ccc(-c2c(NS(=O)(=O)c3ccc(C(C)(C)C)cc3)ncnc2OCCOc2ncc(SC)cn2)cc1OC`, the IC50 was 0.0085 nM.
Work on `COc1cccc(Oc2c(NS(=O)(=O)c3ccc(C(C)(C)C)cc3)ncnc2SCCOc2ncccn2)c1` yielded an IC50 of 25.8 nM.
With `CSc1cnc(OCCOc2ncnc(NS(=O)(=O)c3ccc(C(C)(C)C)cc3)c2-c2ccncc2)nc1` the IC50 was 9.9 nM.
For `COc1cccc(Oc2c(NS(=O)(=O)c3ccc(C(C)(C)C)cc3)ncnc2OCCOc2ncc(C)cn2)c1`, the IC50 was 0.86 nM.
In the case of `COc1cccc(Oc2c(NS(=O)(=O)c3ccc(C(C)(C)C)cc3)ncnc2OCCOc2ncccn2)c1`, the IC50 is reported as 1.9 nM.
`COc1ccccc1Oc1c(NS(=O)(=O)c2ccc(C(C)(C)C)cc2)ncnc1OCCOc1ncc(Br)cn1` was tested, and the IC50 was 0.0039 nM.
`COc1ccc(S(=O)(=O)Nc2ncnc(OCCOc3ncc(Br)cn3)c2-c2ccc(C)cc2)cc1OC` gave an IC50 of 0.64 nM.
For `Cc1ccc(-c2c(NS(=O)(=O)c3ccc4ccccc4c3)ncnc2OCCOc2ncc(Br)cn2)cc1`, the IC50 was 1 nM.
In the case of `CSc1cnc(OCCOc2ncnc(NS(=O)(=O)c3ccc(C(C)(C)C)cc3)c2-c2ccc(C)s2)nc1`, the IC50 is reported as 0.16 nM.
`CSc1cnc(OCCOc2ncnc(NS(=O)(=O)c3ccc(C(C)(C)C)cc3)c2-c2ccc(C)cc2)nc1` was tested, and the IC50 was under 0.001 nM.
In the case of `COCCOc1ncnc(NS(=O)(=O)c2ccc(C(C)(C)C)cc2)c1Oc1cccc(OC)c1`, the IC50 is reported as 92 nM.
`COc1cccc(Oc2c(NS(=O)(=O)c3ccc(C(C)(C)C)cc3)ncnc2OCCOc2nccc3ccccc23)c1` showed an IC50 of over 100 nM.
`COc1cccc(Oc2c(NS(=O)(=O)c3ccc(C(C)(C)C)cc3)ncnc2OCCOc2ccccn2)c1` showed an IC50 of 8.8 nM.
`Cc1ccc(-c2c(NS(=O)(=O)c3ccc(-c4ccccn4)s3)ncnc2OCCOc2ncc(Br)cn2)cc1` showed an IC50 of 3.4 nM.
